Measured values published in the EternaBench riboswitch data.

System: MS2 coat protein
Test: apparent Kd, MS2 coat protein; higher = weaker binding; RNA-MaP array; FMN 200 µM where present
In short: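 Two titrations, one without ligand and one with constant ligand, were run with SNAP-549-labelled MS2 coat protein from 0.7 or 1.5 nM, doubling to 3 µM. The targets were designs transcribed by stalled E. coli RNA polymerase on Illumina sequencing-chip clusters, in 100 mM Tris-HCl pH 7.5, 80 mM KCl, 4 mM MgCl2, BSA, DTT, yeast tRNA and Tween-20. The apparent Kd is the median of filtered per-cluster binding-curve fits, with green signal normalised to red-channel RNA signal and control-cluster median Fmax.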

[1] = designed as: OFF switch for flavin mononucleotide, no ligand
[2] = ligand present: flavin mononucleotide, designed as: OFF switch for flavin mononucleotide
[3] = designed as: ON switch for flavin mononucleotide, no ligand
[4] = ligand present: flavin mononucleotide, designed as: ON switch for flavin mononucleotide

Row | Sequence | apparent Kd [1] | apparent Kd [2] | apparent Kd [3] | apparent Kd [4]
1 | GGGCCCGGAGGAUAUACAUGAGGAUCACCCAUGUAGGGCCCGGGUAUUUUUGGGCCCUGUAGAAGGUUGGGCCC | 11.5 nM | 12.2 nM |  | 
2 | GUGGUCAGACAUGAGGAUCACCCAUGUGGAAUAAAUAAGGAGAAGGAUAUGAAAUAUAGGAUAUAUCAGAAGGUCUGGUUGGUG |  |  | 72.2 nM | 77.1 nM
3 | UUUAGUUGCGGGCAGGAUAUGUAUUAAAAUACAUGAGGAUCACCCAUGUGUGGGUAUAACACCCAACAGAAGGGCCAAUCGCGAC |  |  | 132 nM | 18.3 nM
4 | AUUUAUUUACAGAAGGAGUAUGAUAAUGUUUUACUAGGAUAUGUAUACAUGAGGAUCACCCAUGUUAUUAUAGGUUUUUUAUGU | 10.3 nM | 7.08 nM |  | 
5 | UACAAUCUAUCUGAGGAUAUCAUGAAAAAAACAUGAGGAUCACCCAUGUGCAGGAAAACUGCAUAUGAGAAGGCAGAUAGAUUGG |  |  | 736 nM | 28.9 nM
6 | AAAUACCGGUGAGGAUAUUUAUAAUAGAACUUUAUGAUAUACAUGAGGAUCACCCAUGUUACUUUAAAGAAGGCAUCGGAUAAA | 18.8 nM | 15 nM |  | 
7 | GGAGCUCACAUUAACAUGAGGAUCACCCAUGUCUCUAGACAUGAGGAUAUGGAUCCUAAUUGGAUCCAGAAGGCAUGGAGCUCC |  |  | 1450 nM | 118 nM
8 | GGAGCAUAUCAAUACAUGAGGAUCACCCAUGUCGAAUGAUAUGAGGAUAUGCAUCGGAAAACGAUGUAGAAGGCAUAGUGCUCC |  |  | 9.14 nM | 5.58 nM
9 | CAUCCGAAUGAGAAGGGUCACAUGAGGAUCACCCAUGUGACCUCAUCGAUGACAGGAUAUCAUGGGUGGCAGUGUAAAGUUGGC | 6.6 nM | 7.04 nM |  | 
10 | CGAUCGUGUAGAGGAUAUGUUAAACAUGAGGAUCACCCAUGUAAGGUAGAAAUUUUUAUAAACAUACAGAAGGCUACACGAUCG | 7.32 nM | 5.15 nM |  | 
11 | AGUGUCAUCGAGAAGGCCUCAUGAACAUGAGGAUCACCCAUGUAAAAUGGGAGGAUAUCGAUGAUACAGCUACGUUUCGUAGCA |  |  | 74.4 nM | 28.5 nM
12 | CCAUGACCGUAAGCGAUUACCACAUGAGGAUCACCCAUGUACAGAAGGCGGACGUCAUUAUGAACCGAGGAUAUGUACCAGGGU | 92.2 nM | 12.1 nM |  | 
13 | AAUUAUUUACAGAAGGAGUAAGAUUAUGUAUUACUAGGAUAUGUUCACAUGAGGAUCACCCAUGUCAUUGUAGGUUUUAUAUGU | 10.8 nM | 8.19 nM |  | 
14 | CGUUCAGAGAACGAUACGAAUGGACAUGAGGAUCACCCAUGUAGAAGGACAACGGAAUAAACGUUGUAGGAUAUACAUUUAGUG | 53.7 nM | 134 nM |  | 
15 | UCCGUAAUUCUGAGCUUCGCGAUGAGAAGGGUAGAGGCUGGGUCCUACAUGAGGAUCACCCAUGUACAGGAUAUCAUUGCACGA | 14.1 nM | 30.3 nM |  | 
16 | AGUCCUGACGUCAGGAUAUCCGGCCAAUAGGCCAAGGAGAAGGGACAUGAGGAUCACCCAUGUGCUUGGGUCCG | 23.2 nM | 40.2 nM |  | 
17 | GCAAAGCCUGACAUGAGGAUCACCCAUGUUAGAUUGUUAUGUCAGGAUAUUGUCUAGCAACUAGACAAGAAGGGAUGCUUUGCU |  |  | 369 nM | 27.6 nM
18 | AAAAAGGUAGGAUAUACGAAAAAAAAGGGUAAAAUAAAUAAACAUGAGGAUCACCCAUGUAGAAGGACCAAAAA | 25.3 nM | 64.4 nM |  | 
19 | GUGUACGGAGGAUAUAUGUGGCGAGCAUACGCUCGAGCUUCACAUGAGGAUCACCCAUGUAGAAGGCUGUGCAC | 19 nM | 102 nM |  | 
20 | UGUUGUAUUACAGGAUAUCUAGUAUUUUUUUUUAGAGAAGGGUAUUCACAUGAGGAUCACCCAUGUAUAUACGAGGAAGUUGUG |  |  | 67.1 nM | 71.1 nM
21 | GAUCAACAUGAGGAUCACCCAUGUGAGGAUAUGAUACUAUGUACUUCGGUACAUAGUAUCAGAAGGCAUAUGAA | 56.7 nM | 98.5 nM |  | 
22 | UUUAUAAAGAUAGGAUAUUGUAUAAUAAUUUAAUAAGAAGGAUCACACAUGAGGAUCACCCAUGUAUGAGGAUCACCCAUGUAU | 19.7 nM | 20.3 nM |  | 
23 | AAAAAGUGAGGAUAUGGAAAAAAAAAAAAAAAAAAAAAAAACCAGAAGGCACAUGAGGAUCACCCAUGUAAAAA | 39.6 nM | 39.4 nM |  | 
24 | UGCAUGGUAGGAUAUACGGAACAUUAGGGUUUGUUGUGUGGACAUGAGGAUCACCCAUGUAGAAGGGCCGUGCU | 45.5 nM | 78.6 nM |  | 

Row | Sequence | apparent Kd [1] | apparent Kd [2] | apparent Kd [3] | apparent Kd [4]
25 | CUAUUGGCAGGAUAUGCUUUUUUUGACAUGAGGAUCACCCAUGUGAUGCAUUUUGGGUUUGCAGAAGGGCCUGAGU | 74.3 nM | 75.1 nM |  | 
26 | GAGUUUACGUUUGUCACUUUGCGAGAGGAUAUGGAAAACUUGACAUGAGGAUCACCCAUGUUUUAUCAGAAGGCUCGAGUACGA |  |  | 10.2 nM | 6.09 nM
27 | GGAUAGGACAGAGGAUAUACGGAUAGGAUCUACUAUCUUUCUCAAAUAACAUGAGGAUCACCCAUGUAGAAGGCUGUCCUAUCG | 21.5 nM | 122 nM |  | 
28 | CCGAAACCUCAGAAGGACCACAUGAGGAUCACCCAUGUCAAGCAAAACGGUAGGAUAUGAGGGAAAAGUCGAUAUACCCGACAG |  |  | 7.84 nM | 3.93 nM
29 | UAUACUUACGAAGGAUAUGGUUACAUGAGGAUCACCCAUGUAUGUAUAUUGAUCUAGUAUUUUAACCAGAAGGUCGUGAGUAUA | 65.5 nM | 53.4 nM |  | 
30 | CUGGAUCACGCAGGAUAUUACAUGAGGAUCACCCAUGUCAGGACUGCAAUAUCGUCUCCUCGGUGUGAGAAGGGCGGAAUCAUU | 15 nM | 27 nM |  | 
31 | CUACUGUGAGGAUAUGGUGAGUAGUGCCUGAGCGCUGCUCACCAGAAGGCACAUGAGGAUCACCCAUGUAUGAC | 53.9 nM | 220 nM |  | 
32 | UAAAUUUUGUAAGGAUAUACACGAGAUUCAAGUGUAGAAGGUACUUACAUGAGGAUCACCCAUGUAUACAUGGAUAAUAGAUAU |  |  | 436 nM | 141 nM
33 | GCGCCAUCGUGAGAUGGCGUAACGACAUGAGGAUCACCCAUGUAGGAUAUCGAUUGCUUUGCAGUCGAGAAGGGCAAGGUAAGU | 30.7 nM | 38.1 nM |  | 
34 | AGAGGUCUCUGUGAUAACGGUACGAAGGAUAUGCAUGGAUGGGCCGAGACAUGAGGAUCACCCAUGUAGAAGGUCGAUGCGCGU | 51 nM | 65.7 nM |  | 
35 | GUAGCUAUCGGAGGAUAUUCAUACCGGAAACGGACAUGAGGAUCACCCAUGUGGCGAAAGCAUUGGGAGAAGGCCGAUAGCUAC |  |  | 576 nM | 19.7 nM
36 | AAUUGGAUGCAGAAGGCAUGGACGACUCGUCACAUUAACAUGAGGAUCACCCAUGUAAUAAGACAUGAGGAUAUGCAUCCUAAA |  |  | 7.68 nM | 5.49 nM
37 | AUAUAUAUCCAGAAGGUGCCAGCGAGAGCUGCACAUGAGGAUCACCCAUGUUGUCGGUGACGACGCAAGGAUAUGGAUAUAUAU |  |  | 28.2 nM | 7.43 nM
38 | UCAUACGGUGAGGAUAUCUCCGCUAAAGUGUGUAGAGAAGGCGCUACAUGAGGAUCACCCAUGUUUGUGGGCAG | 402 nM | 149 nM |  | 
39 | CAGUACGGAGGAUAUACAUGAGGAUCACCCAUGUGAGAAAUACUAGUGAGGUCGAUUAGUAGAAGGCUGUACUG | 40.5 nM | 579 nM |  | 
40 | UAUAUAAUUAAGAGCUGGCUCAAAACAUGAGGAUCACCCAUGUAGGAUAUCAGCACGAUAAGUGCUGAGAAGGACAUCCAGCUC | 16.9 nM | 24.5 nM |  | 
41 | UGUCGGAGCAGAGGAUAUUACAUGAGGAUCACCCAUGUAAAUGGAAUAAGCUGGAAACAGCAAUGUAAGAAGGCUGCUCCGACA | 70.2 nM | 619 nM |  | 
42 | CUUAUGCGGCAGGAUAUCGUGCUUUUCGAGCAGCGAGAAGGGUCUACAUGAGGAUCACCCAUGUCAGUGGCUCU | 18.3 nM | 37.8 nM |  | 
43 | UCAGGCUUCGAGAAGGACAUGAGGAUCACCCAUGUGCGUGUGAAGCAGCCGUGAGGCUGCAUCAUGUAGGAUAUCGGAGUCUGG | 74 nM | 583 nM |  | 
44 | CCAAUUCUGGCAUCCUUAUUACAUGAGGAUCACCCAUGUUGUGAGGAUAUCCCAACCCACGGUCAGGAGAAGGCACAAAGAGGG | 4.9 nM | 5.01 nM |  | 
45 | UGGAGGUCAGGAUAUGCAUGGCGGGACUUGCGUCGUGGCGUGCAGAAGGGACAUGAGGAUCACCCAUGUGGAGA | 88.6 nM | 112 nM |  | 
46 | CCGAUGGUAUACUAGGAUAUGGGCGCCCUUACAUGAGGAUCACCCAUGUUAUCACAAAUCCGCGGCCAGAAGGAGUUCAUGGGAG |  |  | 176 nM | 134 nM
47 | UUCUUUACACGAGGAUAUCAUACAUGAGGAUCACCCAUGUUACUUUGUCUGUUAUUAUGUAUUAUUGAGAAGGCGUUUUUCUUU | 20.7 nM | 17.9 nM |  | 
48 | UCCACUACUGAGAAGGGAUACAUAUAGUUCUAGUCAGGAUAUCGAUACAGUGCAGCAUGAGGACAUGAGGAUCACCCAUGUAUU |  |  | 22.1 nM | 16.2 nM
